Data reported in ChEMBL document CHEMBL1143683, “Arylthioindole inhibitors of tubulin polymerization. 3. Biological evaluation, structure-activity relationships and molecular modeling studies” (J Med Chem, 2007).
pIC50: −log10 of the molar value. Activity calls are given as the source filed them. The rule behind the calls is not given here.

What was measured:
[1] = biological target: Tubulin; experiment: Displacement of MTC from tubulin; format: protein-complex assay, Homo sapiens
[2] = biological target: Tubulin; experiment: Inhibition of tubulin polymerization; format: protein-complex assay, Homo sapiens
Procedure, shortened: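 Tubulin at 10 µM in 0.8 M monosodium glutamate pH 6.6 with varying drug, preincubated 15 min at 30 °C, then chilled on ice. Assembly started with 0.4 mM GTP and followed as turbidity at 350 nm for 20 min at 30 °C. IC50 taken from the extent of assembly.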

[3] = tested on: MCF7; experiment: Growth inhibition of human MCF7 cells after 48 hrs; format: functional, cell-based; details: MCF7, 48 h
[4] = biological target: Tubulin (Homo sapiens) (UniProt P68371+Q9H4B7+P0DPH7+P68366+Q13509+Q71U36+P04350+Q3ZCM7+P07437+P68363+Q9BQE3+Q6PEY2+Q13885+Q9BVA1+Q9BUF5); experiment: Inhibition of [3H]colchicine binding to tubulin at 5 uM; format: protein-complex assay
[5] = tested on: HeLa; experiment: Induction of apoptosis in HeLa cells assessed as PARP1 ceavage at 100 uM; format: functional, cell-based; details: Homo sapiens
Procedure, shortened: (§1)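 HeLa cells given 10 µM for 24 h, or 100 µM for 3 h followed by 24 h recovery. Total extracts from 2.5 × 10⁶ cells analysed by western blot with anti-PARP-1 mAb C-2-10 and an HRP anti-mouse secondary, ECL detection. PARP-1 proteolysis taken as the marker of caspase activation.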

[6] = tested on: HeLa; experiment: Cell cycle arrest in HeLa cells assessed as accumulation of A0 sub-G1 DNA content at 10 uM after 24 hrs; format: functional, Homo sapiens
Procedure, shortened: (§2)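 HeLa cells in DMEM with 10% FCS, 37 °C, 5% CO2. Subconfluent cells trypsinized, seeded at 2.5 × 10⁵ cells/mL and exposed to 10 µM for 24 h (0.1% DMSO in parallel samples). Harvested either at once or after another 24 h in drug-free medium. Ethanol-fixed, stained with propidium iodide plus RNase A, ≥10 000 cells flow-analysed. Values are % of cells per phase; one typical experiment.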

[7] = tested on: HeLa; experiment: Cell cycle arrets in HeLa cells assessed as accumulation at G1 phase at 10 uM after 24 hrs; format: functional, Homo sapiens; procedure, shortened: as §2
[8] = tested on: HeLa; experiment: Cell cycle arrest in HeLa cells assessed as accumulation at S phase at 10 uM after 24 hrs; format: functional, Homo sapiens; procedure, shortened: as §2
[9] = tested on: HeLa; experiment: Cell cycle arrest in HeLa cells assessed as accumulation at G2/M phase at 10 uM after 24 hrs; format: functional, Homo sapiens; procedure, shortened: as §2
[10] = tested on: HeLa; experiment: Cell cycle arrest in HeLa cells assessed as accumulation at >4C phase at 10 uM after 24 hrs; format: functional, Homo sapiens; procedure, shortened: as §2
[11] = tested on: HeLa; experiment: Cell cycle arrest in HeLa cells assessed as accumulation of A0 sub-G1 DNA content at 10 uM after 24 hrs with further incubation in drug free medium for 24 hrs; format: functional, Homo sapiens; procedure, shortened: as §2
[12] = tested on: HeLa; experiment: Cell cycle arrets in HeLa cells assessed as accumulation at G1 phase at 10 uM for 24 hrs with further incubation in drug free medium for 24 hrs; format: functional, Homo sapiens; procedure, shortened: as §2
[13] = tested on: HeLa; experiment: Cell cycle arrest in HeLa cells assessed as accumulation at S phase at 10 uM after 24 hrs with further incubation in drug free medium for 24 hrs; format: functional, Homo sapiens; procedure, shortened: as §2
[14] = tested on: HeLa; experiment: Cell cycle arrest in HeLa cells assessed as accumulation at G2/M phase at 10 uM after 24 hrs with furthur incubation in drug free medium for 24 hrs; format: functional, Homo sapiens; procedure, shortened: as §2
[15] = tested on: HeLa; experiment: Cell cycle arrest in HeLa cells assessed as accumulation at >4C phase at 10 uM after 24 hrs with furthur incubation in drug free medium for 24 hrs; format: functional, Homo sapiens; procedure, shortened: as §2
[16] = tested on: HeLa; experiment: Induction of apoptosis in HeLa cells assessed as PARP1 ceavage at 10 uM; format: functional, cell-based; details: Homo sapiens; procedure, shortened: as §1

Row | SMILES | Ka [1] [M⁻¹] | pIC50 [2] | pIC50 [3] | inhibition [4] [%] | also measured
1 | COC(=O)c1[nH]c2ccc(Cl)cc2c1Sc1cc(OC)c(OC)c(OC)c1 | 1.3e+06 |  |  |  | 
2 | COc1cc(Sc2c[nH]c3ccc(OCCO)cc23)cc(OC)c1OC |  | 5.17 | 7.02 | 31 | 
3 | COc1cc(Sc2c[nH]c3ccc([N+](=O)[O-])cc23)cc(OC)c1OC |  | 4.80 | 6.25 |  | 
4 | COc1ccc(-c2ccc(OC)c(=O)cc2)c(OC)c1OC | 470000 |  |  |  | 
5 | COc1ccc2[nH]c(C)c(Sc3cc(OC)c(OC)c(OC)c3)c2c1 | 6.38e+06 | 5.48 | 7.74 | 69 | 
6 | COc1cc(Sc2c[nH]c3ccccc23)cc(OC)c1OC | 5.21e+06 | 5.59 | 7.47 | 68 | 
7 | COc1cc(Sc2c[nH]c3ccc(N)cc23)cc(OC)c1OC |  | 4.89 | 6.59 |  | 
8 | CCOc1ccc2[nH]cc(Sc3cc(OC)c(OC)c(OC)c3)c2c1 |  | 5.68 | 7.80 | 76 | 
9 | COc1cc(Sc2c(C)[nH]c3ccccc23)cc(OC)c1OC | 5.5e+06 | 5.17 | 7.34 | 61 | 
10 | COc1cc(Sc2c[nH]c3ccc(O)cc23)cc(OC)c1OC |  | 5.20 | 6.72 | 26 | 
11 | COC(=O)c1[nH]c2ccccc2c1Sc1cc(OC)c(OC)c(OC)c1 | 570000 |  |  |  | 
12 | Cc1cc(C)cc(Sc2c[nH]c3ccc(Cl)cc23)c1 |  | 5.03 | 5.92 | 33 | 
13 | COc1cc(Sc2c[nH]c3ccc(OC(C)C)cc23)cc(OC)c1OC |  | 4.72 | 5.82 |  | 
14 | COc1ccc(/C=C\c2cc(OC)c(OC)c(OC)c2)cc1O [COMBRETASTATIN A4] |  |  | 7.77 |  | 
15 | COc1cc(Sc2c[nH]c3ccc(Cl)cc23)cc(OC)c1OC | 810000 | 5.59 | 7.11 | 51 | 
16 | COc1cc([C@@H]2c3cc4c(cc3[C@@H](O[C@@H]3O[C@@H]5CO[C@@H](C)O[C@H]5[C@H](O)[C@H]3O)[C@H]3COC(=O)[C@H]23)OCO4)cc(OC)c1O |  |  |  |  | Activity [5]: Active
17 | COc1cc(Sc2c(C)[nH]c3ccc(Cl)cc23)cc(OC)c1OC | 2.07e+06 | 5.57 | 7.09 | 59 | 
18 | COc1cc(Sc2c[nH]c3ccc(F)cc23)cc(OC)c1OC |  | 5.48 | 6.80 | 39 | 
19 | COc1cc(Sc2c[nH]c3ccc(Br)cc23)cc(OC)c1OC | 2.76e+06 | 5.80 | 7.37 | 65 | Activity [6]: 6.5%; Activity [7]: 1.8%; Activity [8]: 8.9%; Activity [9]: 56.1%; Activity [10]: 4.2%; Activity [11]: 4.5%; Activity [12]: 3.5%; Activity [13]: 10.5%; Activity [14]: 53.1%; Activity [15]: 26%; Activity [16]: inactive
20 | COc1ccc2[nH]cc(Sc3cc(OC)c(OC)c(OC)c3)c2c1 | 3.05e+06 | 5.39 | 7.66 | 61 | 
21 | COc1cc(Sc2c[nH]c3ccc(C)cc23)cc(OC)c1OC | 1.96e+06 | 5.57 | 7.80 | 56 | 
22 | COc1ccccc1Sc1c[nH]c2ccc(Cl)cc12 |  | 4.96 | < 5.60 |  | 
23 | COc1cc(Sc2c[nH]c3ccc(I)cc23)cc(OC)c1OC | 2.31e+06 | 5.57 | 7.17 | 61 | 
24 | COc1cc(Sc2c[nH]c3ccc(OCCOCc4ccccc4)cc23)cc(OC)c1OC |  | < 4.40 | 6.59 |  | 
